Measured values reported in ChEMBL document CHEMBL1158956, “Biologically active metabolites from Xenorhabdus spp., Part 2. Benzopyran-1-one derivatives with gastroprotective activity” (1991).
≈ marks a conversion by molar mass, not a printed value. Calls of active or inactive are those of the source. The calls are words filed in the database; no cut-off is given here.

Experiments:
Staphylococcus aureus [1] = experiment: Antimicrobial activity against Staphylococcus aureus Oxford NCTC 6571; assay type: functional
In short: (§1)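 MIC by blood agar screen: DST agar with 10% defibrinated horse blood; inocula were undiluted overnight broth cultures; plates incubated aerobically overnight at 37°.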

Cryptococcus neoformans = experiment: Antimicrobial activity against Cryptococcus neoformans; assay type: functional
In short: (§2)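 Microtiter MIC with twofold dilutions in defined (Yeast Nitrogen Base + 1% glucose) and complex (Sabouraud's glucose) broth; compound from DMSO stock, final DMSO <1%; inocula 10^3 and 10^5 cells/ml; incubated 2 days at 37°.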

Streptococcus pyogenes = experiment: Antimicrobial activity against Streptococcus pyogenes CN10; assay type: functional; in short: as §1
Streptococcus sanguinis = experiment: Antimicrobial activity against Streptococcus sanguis ATCC 10556; assay type: functional; in short: as §1
Escherichia coli [2] = experiment: Antimicrobial activity against Escherichia coli 10418; assay type: functional; in short: as §1
Salmonella typhimurium = experiment: Antimicrobial activity against Salmonella Typhimurium CT10; assay type: functional, Salmonella enterica subsp. enterica serovar Typhimurium; details: Salmonella enterica; in short: as §1
Micrococcus luteus = experiment: Antimicrobial activity against Sarcina lutea ATCC 8740; assay type: functional; in short: as §1
Klebsiella aerogenes = experiment: Antimicrobial activity against Klebsiella aerogenes A; assay type: functional; in short: as §1
Citrobacter freundii = experiment: Antimicrobial activity against Citrobacter freundii ES; assay type: functional; in short: as §1
Rattus norvegicus [3] = experiment: Antiulcerogenic activity in stress-induced Wistar rat assessed as protection from ulcer at 25 mg/kg, po; assay type: functional
Staphylococcus aureus [4] = experiment: Antimicrobial activity against Staphylococcus aureus V573; assay type: functional; in short: as §1
Pseudomonas aeruginosa = experiment: Antimicrobial activity against Pseudomonas aeruginosa 1771P; assay type: functional; in short: as §1
Acinetobacter lwoffii = experiment: Antimicrobial activity against Acinetobacter lwoffii BRL 2400; assay type: functional; in short: as §1
Priestia megaterium = experiment: Antimicrobial activity against Bacillus megaterium NCIB 9376; assay type: functional; in short: as §1
Enterobacter cloacae = experiment: Antimicrobial activity against Enterobacter cloacae N1; assay type: functional; in short: as §1
Proteus mirabilis = experiment: Antimicrobial activity against Proteus mirabilis C977; assay type: functional; in short: as §1
Corynebacterium xerosis = experiment: Antimicrobial activity against Corynebacterium xerosis NCTC 9755; assay type: functional; in short: as §1
Escherichia coli [5] = experiment: Antimicrobial activity against Escherichia coli ESS; assay type: functional; in short: as §1
Rattus norvegicus [6] = experiment: Antiulcerogenic activity in stress-induced Wistar rat assessed as protection from ulcer at 10 mg/kg, po; assay type: functional
Escherichia coli [7] = experiment: Antimicrobial activity against Escherichia coli DCO; assay type: functional; in short: as §1
Aspergillus fumigatus = experiment: Antimicrobial activity against Aspergillus fumigatus at […] after 2 days by tube dilution method; assay type: functional, organism-based
In short: (§3)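 Tube dilution MIC in defined medium (Yeast Nitrogen Base + 1% glucose) and complex medium (Sabouraud's glucose broth); compound dissolved in DMSO, final DMSO <1%; tenfold dilutions 100 to 0.1 μg/ml; inoculum 10^4 spores/ml; 2 days at 37°.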

[8] = system: Trichophyton mentagrophytes; experiment: Antimicrobial activity against Trichophyton mentagrophytes at 128 ug/ml after 11 days by twofold dilution method; assay type: functional, organism-based
Candida parapsilosis = experiment: Antimicrobial activity against Candida parapsilosis at 128 ug/ml after 2 days by twofold dilution method; assay type: functional, organism-based; in short: as §2
Candida albicans = experiment: Antimicrobial activity against Candida albicans at 128 ug/ml after 2 days by twofold dilution method; assay type: functional, organism-based; in short: as §2
Aspergillus niger = experiment: Antimicrobial activity against Aspergillus niger at […] after 2 days by tube dilution method; assay type: functional, organism-based; in short: as §3
Trichophyton rubrum = experiment: Antimicrobial activity against Trichophyton rubrum at 128 ug/ml after 11 days by twofold dilution method; assay type: functional, organism-based
Rattus norvegicus [9] = experiment: Antiulcerogenic activity in stress-induced Wistar rat assessed as protection from ulcer at 5 mg/kg, po; assay type: functional

| MIC (Staphylococcus aureus [1]) [µg/mL] | MIC (Streptococcus pyogenes) [µg/mL] | MIC (Streptococcus sanguinis) [µg/mL] | MIC (Escherichia coli [2]) [µg/mL] | MIC (Salmonella typhimurium) [µg/mL] | MIC (Micrococcus luteus) [µg/mL] | MIC (Klebsiella aerogenes) [µg/mL] | MIC (Citrobacter freundii) [µg/mL] | MIC (Staphylococcus aureus [4]) [µg/mL] | MIC (Pseudomonas aeruginosa) [µg/mL] | MIC (Acinetobacter lwoffii) [µg/mL] | MIC (Priestia megaterium) [µg/mL] | MIC (Enterobacter cloacae) [µg/mL] | MIC (Proteus mirabilis) [µg/mL] | MIC (Corynebacterium xerosis) [µg/mL] | MIC (Escherichia coli [5]) [µg/mL] | MIC (Escherichia coli [7]) [µg/mL] | SMILES | Activity (Rattus norvegicus [3]) [%] | Activity (Rattus norvegicus [6]) [%] | also measured |
| --- | --- | --- | --- | --- | --- | --- | --- | --- | --- | --- | --- | --- | --- | --- | --- | --- | --- | --- | --- | --- |
| 10 (≈ 21.5 µM) | 1 (≈ 2.15 µM) | 10 (≈ 21.5 µM) | 2.5 (≈ 5.37 µM) | > 100 | 1 (≈ 2.15 µM) | > 100 | > 100 | 25 (≈ 53.7 µM) | > 100 | 2.5 (≈ 5.37 µM) | 2.5 (≈ 5.37 µM) | > 100 | > 100 | 1 (≈ 2.15 µM) | 0.5 (≈ 1.07 µM) | 10 (≈ 21.5 µM) | CC(C)CC(NC(=O)C(O)C(O)C(N)CCCNC(=N)N)C1Cc2cccc(O)c2C(=O)O1 (stereo unspecified) [XENOCOUMACIN 1] | 74 | 8 | MIC (Cryptococcus neoformans): 0.125 µg/mL (≈ 0.268 µM) |
| 5 (≈ 12.3 µM) | 5 (≈ 12.3 µM) | 10 (≈ 24.6 µM) | 50 (≈ 123 µM) | > 100 | 5 (≈ 12.3 µM) | > 100 | > 100 | > 100 | > 100 | 5 (≈ 12.3 µM) | 5 (≈ 12.3 µM) | > 100 | > 100 | 5 (≈ 12.3 µM) | 2.5 (≈ 6.15 µM) | > 100 | CC(C)CC(NC(=O)C(O)C(O)C1CCCN1)C1Cc2cccc(O)c2C(=O)O1 (stereo unspecified) [XENOCOUMACIN 2] | 70 | 61 | Activity (Aspergillus fumigatus): inactive; Activity [8]: inactive; Activity (Candida parapsilosis): inactive; Activity (Candida albicans): inactive; Activity (Aspergillus niger): inactive; Activity (Trichophyton rubrum): inactive; Activity (Rattus norvegicus [9]): 26% |
